# Hits are enriched below; roughly 1.4% of the tested compounds scored in any of these assays.
# FXIIa inh 1536 = blocks human coagulation factor XIIa protease activity; P00748; purified FXIIa, Boc-QGR-AMC fluorogenic substrate, 2 h; inhibition, % at 5 µM; 220,000 tested, 0.3% active; AID 800; in the data active = inhibition above about 40%;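 also: 0% = enzyme with no compound and 100% = blank without enzyme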
# Target sequence (P00748 20-372 limits assumed): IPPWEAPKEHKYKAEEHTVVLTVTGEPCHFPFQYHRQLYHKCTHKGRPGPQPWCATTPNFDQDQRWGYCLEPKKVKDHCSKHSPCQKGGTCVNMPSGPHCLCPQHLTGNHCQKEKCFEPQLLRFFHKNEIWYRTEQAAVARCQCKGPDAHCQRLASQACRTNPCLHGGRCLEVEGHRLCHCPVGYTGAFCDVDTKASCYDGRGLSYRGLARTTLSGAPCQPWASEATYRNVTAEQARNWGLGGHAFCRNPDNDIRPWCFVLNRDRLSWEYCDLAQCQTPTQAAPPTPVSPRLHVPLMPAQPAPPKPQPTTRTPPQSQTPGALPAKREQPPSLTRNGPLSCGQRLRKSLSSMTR
# Target sequence (P00748 373-615 limits assumed): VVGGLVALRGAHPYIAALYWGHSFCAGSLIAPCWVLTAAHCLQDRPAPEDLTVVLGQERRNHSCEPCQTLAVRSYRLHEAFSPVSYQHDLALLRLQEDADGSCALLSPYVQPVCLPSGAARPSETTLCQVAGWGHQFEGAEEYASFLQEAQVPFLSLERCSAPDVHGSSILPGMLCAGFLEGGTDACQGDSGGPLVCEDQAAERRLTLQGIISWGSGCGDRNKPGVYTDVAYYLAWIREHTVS
# thrombin 1536 = blocks human thrombin protease activity. alpha-thrombin, Boc-VPR-AMC fluorogenic substrate cleavage. 220,000 tested, 0.26% active. inhibition, % at 5 µM;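 active = inhibition at or above 40%; inactive = inhibition below 40%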;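 also: 0% = enzyme with no compound and 100% = wells without enzyme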
#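 signal = AMC fluorescence, 355/460 nm | material = human alpha-thrombin enzyme | control set = enzyme without compound as high, wells lacking enzyme as low | times = reaction at room temperature | read-out basis = percent inhibition scaled between no-compound controls and no-enzyme blanks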
# m-calpain inh = calpain II (pig) inhibition; purified calpain II, fluorogenic peptide substrate, 30 min; inhibition, % at 16 µM; 220,000 tested, 0.37% active;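 active = inhibition above about 50%, limit read from the data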
# KLK5 inh = blocks human kallikrein 5 protease activity. Q9Y337. recombinant hK5, fluorogenic AMC substrate cleavage. inhibition, % at 5 µM. 210,000 tested, 0.59% active. AID 873;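 active = inhibition of 40% or more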;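 also: 0% = enzyme controls without compound and 100% = no-enzyme blanks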
# FXIa inh = blocks human coagulation factor XIa protease activity. P03951. AID 798. 220,000 tested, 0.14% active. inhibition, % at 5 µM. purified FXIa, Boc-Glu-Ala-Arg-AMC fluorogenic substrate;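 active = inhibition of at least 40%; inactive = inhibition below 40%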;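 also: fluorescence of freed AMC excited at 355 nm; 0% = enzyme without compound and 100% = no enzyme blank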
# Active calls of the source: *; / = no result given.
SMILES,FXIIa inh 1536,thrombin 1536,m-calpain inh,KLK5 inh,FXIa inh
COc1cc([N+](=O)[O-])cc2sc(NC(C)=O)nc12,27,39,-2,23,60*
COc1cccc(OC)c1-c1nn2c(-c3cc(-c4ccccc4)n[nH]3)nnc2s1,0,0,85*,-16,-17
COc1ccccc1OCc1nc2ccccc2[nH]1,9,0,6,-1,7
Cc1ccc(N=CC=C2OC(C)(C)C(C)(C)O2)c(C)c1,8,2,-11,-4,7
N=C(N)c1ccc(OCCCCCOc2ccc(C(=N)N)cc2)cc1,46*,25,4,-1,10
COc1cccc(C(=O)NNC(=O)Cc2cccs2)c1,6,15,8,1,-5
COc1cc(CCC(O)CC(=O)CCc2ccccc2)ccc1O (stereo unspecified),7,1,33,4,6
CC1(C)CC(=O)C=C(NNC(=O)c2ccccc2O)C1,60*,3,-2,-34,32
O=C(NCc1ccc(Cl)cc1)c1ccc(N2CCCC2=O)cc1,0,0,-2,-2,0
Fc1ccccc1C1CC(c2ccco2)=Nc2ccccc2S1 (stereo unspecified),15,4,32,-1,1
Cc1nn(C)c(C)c1S(=O)(=O)N1CCC(C(=O)NCCC2=CCCCC2)CC1,41*,42*,4,65*,7
CN(Cc1cn[nH]c1-c1ccc(-c2ccccc2)cc1)CC1CCOCC1,8,-4,-6,0,14
O=C(CSc1cccs1)Nc1ccc(Cl)cc1,13,6,14,19,4
Cc1ccc(NC(=S)NNC(=O)c2nnn(-c3ccccc3)c2C)cc1,3,-2,3,-77,0
CCN(C(=O)COC(=O)c1ccc(Br)o1)C1CCCCC1,12,-3,42,2,5
CCn1c(SCC(=O)N2CCCCC2)nc(O)cc1=O,44*,-5,29,7,-19
O=C(Nc1ccc2c(c1)oc1ccccc12)N1CCOCC1,13,3,16,-13,42*
Cc1ccc(NC(=O)CN(C)C2CCCCC2)cc1Br,2,-8,2,0,-2
CCC(=O)n1nc(-c2ccccc2)nc1SCC(=O)Nc1ccc(C)cc1,28,52*,1,-22,22
Cc1cc(O)c2c(c1)C(=O)c1cccc(O)c1C2=O,0,-2,29,-6,-3
COc1ccccc1NC(=O)c1ccc(NC(=O)COC(=O)C2(C)CC2(Cl)Cl)cc1 (stereo unspecified),3,-11,38,-17,-2
COC(=O)c1c(-c2ccc3ccccc3c2)csc1NC(=O)Cc1ccc(OC)c(OC)c1,14,5,-102,2,3
COC(C/C=C/[C@@H](O)COCc1ccccc1)OC,37,17,11,46*,28
COC(=O)c1ccccc1S(=O)c1snnc1C (stereo unspecified),12,5,0,-6,-1
CNC(=O)COC(=O)c1cc(-c2ccco2)nc2ccccc12,51*,16,-311,28,32
SMILES,FXIIa inh 1536,thrombin 1536,m-calpain inh,KLK5 inh,FXIa inh
O=C(CSc1nc2ccccc2n1Cc1ccccc1Cl)N/N=C/c1ccccc1C(=O)O,30,23,30,47*,28
Cc1ccc(C(C)C)c(OCCN)c1,4,-13,15,-25,-8
O=C(NN(CC(O)COc1ccccc1)CC(O)COc1ccccc1)c1ccccc1 (stereo unspecified),2,-12,-6,-1,-2
CCN(CC)CCNC(=O)c1ccc(NC(=O)c2cccc(S(=O)(=O)Nc3ccc(C)cc3)c2)cc1,22,15,0,20,101*
Cc1cc(NC(=O)COC(=O)C2CCN(S(=O)(=O)c3ccc(Cl)cc3)CC2)no1,16,2,-21,-13,4
O=C(c1ccc([N+](=O)[O-])cc1)n1nc(-c2ccccc2)nc1NCc1ccc(F)cc1,0,52*,0,-6,-1
N#Cc1c(Cl)cccc1Oc1ccc(S(=O)(=O)Nc2ccccc2)cc1,3,-10,51*,-4,-7
CC(C)N1CC(O)=C(c2nc3ccccc3[nH]2)C1=N,12,0,23,-23,17
C=CCNCCOc1ccc(C)cc1[N+](=O)[O-],2,-13,-44,2,-3
CC(/C=N/NC(=O)c1cc(-c2cccn2C)n[nH]1)=C\c1ccccc1,36,21,13,57*,53*
Cc1ccc(-c2csc(NC(=O)c3ccc(S(=O)(=O)N4CCc5ccccc54)cc3)n2)cc1,26,-1,-41,-9,21
CSc1nc(-c2ccccc2)nc(N)c1C(C)=O,7,16,24,45*,8
COc1cc(/C=C2\SC(=S)NC2=O)ccc1OS(=O)(=O)c1ccccc1,11,-2,62*,-12,5
Clc1ncnc2scc(-c3ccc(Br)cc3)c12,9,-6,20,-10,0
O=C(O)C1CCN(C(=O)COc2ccc(Br)cc2)CC1,7,-7,2,-2,-3
CCN(CC)CCCN1C(=O)CSC1c1ccc2c(c1)OCO2 (stereo unspecified),19,20,14,52*,3
O=C1c2ccccc2C(=O)N1CCCCCc1nc(-c2ccccc2)no1,-6,-8,64*,-31,2
Cc1ccccc1C(=O)Oc1ccc(Sc2ccc(O)cc2)cc1,-14,-6,113*,-17,-2
CC(C)(C)OC(=O)N[C@@H](Cc1ccccc1)c1nnc(S(=O)(=O)Cc2ccccc2)o1,26,14,-10,-6,20
Cc1ccc(S(=O)(=O)NCC2(c3ccccc3)CCOCC2)cc1,11,-8,10,6,2
CN(NC1OC(=O)c2ccccc21)c1ccc(Cl)cc1[N+](=O)[O-] (stereo unspecified),5,-6,21,-6,4
O=C(Cn1nc2n(c1=O)-c1ccccc1SC2)N/N=C/c1cccnc1,4,-5,-11,24,-7
CCCn1cc(C(=O)OCC)c(=O)c2cc(F)c(F)cc21,31,4,11,23,65*
COc1ccc(-c2nn3cnnc3s2)cc1OC,18,45*,-40,129*,12
O=C(Nc1ccc(S(=O)(=O)Nc2nccs2)cc1)c1ccc(N2C(=O)c3ccccc3C2=O)cc1,7,4,-48,-11,9
C#CC(C)(C)NC(=O)c1sccc1Oc1ccc(F)cc1[N+](=O)[O-],10,40,-8,3,1
CCOC(=O)Cn1c(-c2ccccc2)nc2ccccc2c1=O,14,2,16,-3,1
Cc1cc(Cl)c(S(=O)(=O)NCc2ccncc2)cc1OCC(N)=O,3,9,8,54*,0

# Source: PubChem BioAssay (several laboratories)
